An excerpt weighted towards active compounds, which were near 2.2% of everything screened.
EBV gp42 inh: inhibitors of Epstein-Barr virus glycoprotein 42. Fluorescence polarization binding assay, mP read-out. AID 1085. inhibition, % (tested at 21.74 µM). 0.42% of 220,000 active; in the data active = inhibition above about 50%
Bim-Mcl-1: human Bim-Mcl-1 interaction inhibition | Bead-based flow cytometry, Bim peptide-Mcl-1 binding | 0.1% of 190,000 active | AID 1009 | Q07820 | inhibition, % at 10 µM; in the data active = inhibition above about 40%;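 note: 0% = no compound tracer wells and 100% = peptide blocker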
Target sequence (Q07820 whole entry, looked up): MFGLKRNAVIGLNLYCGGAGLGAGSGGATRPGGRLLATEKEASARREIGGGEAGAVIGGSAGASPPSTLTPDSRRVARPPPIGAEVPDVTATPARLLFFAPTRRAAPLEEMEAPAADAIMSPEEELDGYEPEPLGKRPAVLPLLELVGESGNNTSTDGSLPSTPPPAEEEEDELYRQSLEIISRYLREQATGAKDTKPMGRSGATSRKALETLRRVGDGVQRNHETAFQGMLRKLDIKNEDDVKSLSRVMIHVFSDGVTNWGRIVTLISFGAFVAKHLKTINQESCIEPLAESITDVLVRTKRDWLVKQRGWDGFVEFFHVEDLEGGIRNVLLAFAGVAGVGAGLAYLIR
RBBP9 inhibitor: human RBBP9 hydrolase inhibition; O75884; recombinant RBBP9, FP-Rh probe fluorescence polarization; inhibition, % at 7.94 µM; 0.2% of 220,000 active;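 active = inhibition above the campaign mean of all tested compounds plus 3 SD, cut at about 14% in these data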;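 note: plate controls were DMSO wells with RBBP9 for no effect and wells lacking RBBP9 protein for full effect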
Target sequence (O75884 whole entry, looked up): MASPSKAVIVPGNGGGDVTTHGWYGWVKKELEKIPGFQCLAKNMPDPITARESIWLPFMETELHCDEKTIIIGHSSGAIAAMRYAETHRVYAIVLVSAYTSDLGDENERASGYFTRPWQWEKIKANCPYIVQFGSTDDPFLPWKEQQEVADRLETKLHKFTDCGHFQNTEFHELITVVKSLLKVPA
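System: RBBP9 protein / Quantity: 2.5 µM RBBP9 dispensing solution, before mixing / Also added: Serine-hydrolase probe FP-Rh, 375 nM pre-mixing / Dosing: 7.94 µM single dose, 0.794% DMSO / Timing: enzyme-compound preincubation 30 min, then probe labeling 45 min, 25 °C / Signal: FP readout at 525/598 nm / Controls: DMSO-treated enzyme wells and wells lacking RBBP9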
Mcl1 Noxa PPI: disrupts binding of human Mcl-1 to Noxa peptide; Q07820; TR-FRET Mcl-1/Noxa peptide binding, 2 h; inhibition, % at 21.7 µM; 1.5% of 220,000 active; AID 1022;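 active = compounds that cut the protein-peptide binding signal by more than 50% relative to plate controls in a single-dose test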;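 note: His-tagged Mcl-1 with rhodamine Noxa BH3 peptide and terbium anti-His antibody; 0% = Mcl-1 plus Noxa peptide wells and 100% = peptide-only wells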
MCL1 BIM primary: MCL1-BIM-BH3 interaction inhibition (human); Q07820; GST-MCL1 / FITC-Bim-BH3 fluorescence polarization; inhibition, % at 10.9 µM; 0.68% of 320,000 active; AID 2057;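 active = inhibition above the mean inhibition of all tested compounds plus 3 SD, set per campaign, cut at about 40% in these data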;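 note: 0% = DMSO wells and 100% = unlabeled Bim-BH3 peptide control; higher means more loss of mP so more displacement of Bim peptide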
Mcl1-Bid inh: Mcl-1/Bid interaction inhibition. Q07820. TR-FRET Mcl-1/Bid-Dy647 peptide binding, 1536-well. inhibition, % at 21.7 µM. 0.97% of 220,000 active. AID 1021;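 active = compounds that cut the binding signal by more than half at the single screening dose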;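 note: His-tagged Mcl-1 with europium anti-His antibody binding Bid BH3 peptide; 0% = Mcl-1 plus peptide wells and 100% = peptide-only wells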
Starred values were filed as active, the others as inactive; . = no result given.

SMILES	EBV gp42 inh	Bim-Mcl-1	RBBP9 inhibitor	Mcl1 Noxa PPI	MCL1 BIM primary	Mcl1-Bid inh
O=C(O)c1ccc(N2CC3CC(C2)c2cccc(=O)n2C3)c(NS(=O)(=O)c2cccc(C(F)(F)F)c2)c1 (configuration not stated)	-9	-3	0	8	-1	-70
Cc1ccc(C)c(NC(=O)CN(C)C(=O)CSC(C)C(=O)Nc2cc(C)on2)c1 (configuration not stated)	.	.	.	.	3	.
O=C(O)c1ccc2c(c1)C(=O)N(c1ccc(OCc3ccccc3)cc1)C2=O	.	.	.	.	14	.
Cc1cccc(S(=O)(=O)N2CCn3cccc3C2C)c1 (configuration not stated)	.	.	.	.	2	.
CSCCC(NC(=O)c1ccccc1)C(=O)N1CCN(C(c2ccccc2)c2ccccc2)CC1 (configuration not stated)	.	.	.	.	11	.
CC1=Nc2cccc3cccc(c23)N1	1	-3	5	93*	25	-21
CCOC(=O)c1sc2nc3c(SCCC(=O)O)cc(C(=O)c4cc(OC)ccc4O)cn3c(=O)c2c1C	79*	0	-18	87*	.	85*
COCCCN1C(=O)C(=O)/C(=C(/O)c2ccc(S(=O)(=O)N3CCOCC3)cc2)C1c1cccc(Cl)c1 (configuration not stated)	.	.	.	.	4	.
Nn1c(SCC(=O)NC(=O)NCc2ccco2)nnc1-c1ccc(OC(F)F)cc1	62*	-4	-4	96*	4	18
CC1(C)Cc2cccc(OCC(=O)OCC(=O)Nc3cccc(S(N)(=O)=O)c3)c2O1	-22	.	5	-1	2	93*
CC(C)(C)c1nc2ccccc2c2nnc(SCC(=O)Nc3nc4ccccc4s3)n12	-13	2	-9	26	-3	71*
CCN=C1SC(C(=O)Nc2ccc(OCC)cc2)CC(=O)N1CC (configuration not stated)	-1	0	-7	11	2	-22
CC(C)(C)c1ccc(S(=O)(=O)NCC(=O)N2CCCC2)cc1	.	.	.	.	-1	.
CC1CCC2(CC1)NC(=O)N(CC(=O)Nc1cccc(S(=O)(=O)N3CCCC3)c1)C2=O (configuration not stated)	.	.	.	.	-2	.
Cc1nc(-c2cccs2)ccc1C(=O)O	-8	5	-4	8	9	-17
CCCC(=O)N1CC(=O)Nc2ccc(Br)cc2C1c1ccc(F)cc1 (configuration not stated)	.	.	.	.	7	.
CCOC(=O)[C@H]1[C@H]2COc3ccc(OC)cc3[C@@H]2N2C(=O)CN(CC3CCCO3)C(=O)[C@@]12C (some centres not stated)	.	.	.	.	6	.
CC1(C)Cc2nc3scc(NC(=O)c4ccccc4)c3cc2CO1	-7	.	-6	11	-4	-18
Nc1nnc(-c2cc3c(ccc4ccccc43)oc2=O)s1	66*	0	-7	35	.	11
COc1ccc(-n2nnc3c(=O)n(CC(=O)N4CCCC4)cnc32)cc1	-6	0	-8	9	-3	-27
CCC(O)C1CCN(C(=O)c2ccc(OC3CCN(Cc4ccccn4)CC3)cc2)CC1 (configuration not stated)	.	.	.	.	10	.
Cc1ccc(NC(=O)CCCN2C(=O)/C(=C/C=C/c3ccccc3)SC2=S)cc1	-60	-2	2	8	-13	3
O=C(COC(=O)c1c2c(nc3ccccc13)/C(=C/c1ccco1)CC2)NC1CCCC1	83*	5	-2	98*	.	-5
O=C(NCc1ccccc1Cl)C1CCCN1C(=O)Nc1ccccc1 (configuration not stated)	.	.	.	.	-4	.
CCOC(=O)c1nn(-c2ccccc2)c(C#N)c1N	8	41*	-1	2	14	-29
SMILES	EBV gp42 inh	Bim-Mcl-1	RBBP9 inhibitor	Mcl1 Noxa PPI	MCL1 BIM primary	Mcl1-Bid inh
CCOC(=O)CNC(=O)Cn1cnc2c(nnn2-c2ccc(OC)cc2)c1=O	.	.	.	.	0	.
COc1ccc(-c2csc(NC(=O)CCN3C(=O)C4CC=CCC4C3=O)n2)cc1OC (configuration not stated)	.	.	.	.	-13	.
COCCN(Cc1nc2ccccc2c(=O)[nH]1)C(=O)COc1cccc(C(C)=O)c1	.	.	.	.	1	.
CC(=O)Oc1ccc(NC(=O)CSc2ccccc2)cc1	-13	0	10	75*	2	8
CC(C)CC1NC(=S)N(C2CCCCC2)C1=O (configuration not stated)	-23	0	-7	7	13	-62
Oc1ccc(-c2nc3ncccn3c2Nc2ccc3c(c2)OCO3)cc1	-1	3	-2	39	7	-20
CN(C)c1ccc(C(=O)Nc2nnc(-c3ccc(Cl)cc3)o2)cc1	36	0	-9	69*	15	48
O=C(Nc1n[nH]c(C(F)(F)F)n1)C1CC1	0	43*	-7	4	5	-4
Cc1ccc2cc(/C=N/NC(=O)[C@H]3C[C@@H]3c3ccccc3)c(Cl)nc2c1	-2	-2	5	-2	10	-4
c1cncc(-c2nc(NCc3ccco3)c3ccccc3n2)c1	8	-2	-7	51*	1	53*
CCOC(=O)c1cc2c(=O)n3cccc(C)c3nc2n(Cc2ccco2)c1=NC(=O)c1cccnc1	21	13	-7	69*	.	-14
Nc1c(C(=O)NCC2CCCO2)sc2nc3c(c(-c4ccco4)c12)CC/C3=C\c1ccco1 (configuration not stated)	98*	44*	3	98*	.	80*
COc1ccccc1-n1c(SCc2cc(=O)oc3cc(O)ccc23)nc2ccccc2c1=O	-1	-1	-15	67*	2	-71
Cc1cc2nc(-c3ccc(SCc4ccc(C(=O)O)cc4)nc3)[nH]c2cc1C	15	4	-13	76*	1	-62
Cc1ccc(/C=C/C(=O)Nc2cccc(S(=O)(=O)N3CCOCC3)c2)o1	-7	-5	-5	53*	-19	-1
COc1ccc(C(=O)/C=C/c2cc(OC)c(O)c(OC)c2)c(F)c1	1	-2	1	55*	15	7
Oc1[nH]c2ccccc2c1N=Nc1ccccc1	101*	.	-6	5	21	-12
Cc1ccc(/C=C/C(=O)Nc2sc3c(c2C#N)CCCC3)o1	-18	-4	-1	51*	6	14
C=CCn1cc(F)c(=O)n(CC=C)c1=O	-11	0	2	18	-6	5
Cc1occc1C(=O)NNC(=S)NCc1ccccc1	-4	60*	-10	22	11	-67
N#C/C(=C\C=C\c1ccccc1)c1nc(-c2ccc3c(c2)OCO3)cs1	156*	-1	-1	-7	-30	-19
N=C(N)c1ccc(/C=C/c2ccc(C(=N)N)cc2O)cc1	-20	.	-4	66*	3	-92
Cc1ccc2c(c1)c(C)c(C)n2CC(O)Cn1nc(C)c(Br)c1C (configuration not stated)	-1	58*	8	14	-1	-17
CCc1nc2ccc(C(=O)NCCc3ccco3)cc2nc1CC	.	.	.	.	-2	.
NS(=O)(=O)c1ccc(NC(=S)NC(=O)/C=C/c2ccco2)cc1	-4	-2	-9	89*	8	32
O=C(NC(=S)NCc1cccnc1)c1ccc([N+](=O)[O-])cc1	-5	-2	-4	3	10	71*
O=C(c1ccc(F)cc1)C1CCN(C(=S)NCC2CCCO2)CC1 (configuration not stated)	-5	-1	0	4	0	-23
O=C(/C=C/c1ccc(Cl)cc1)NC(=S)Nc1ccc(NC(=O)c2ccco2)cc1	-26	-5	1	46	10	56*
O=C(CN1C(=O)c2cccnc2Oc2ccc(Cl)cc21)Nc1ccccc1F	.	.	.	.	-7	.

Screening results as filed in PubChem.
